Compound activity (PubChem)
This is a sample that favours compounds with a hit; in the whole collection about 2.9% have one here.
MT stabilizer – microtubule stabilization, imaging screen; HeLa tubulin immunostaining HCS, 24 h; share of cells brighter than vehicle mean+2SD; % tubulin-high responders, % at 10 µM; hit rate 0.83% among 200,000;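 active = plate Z-score above 3 for both tubulin-high and condensed-nucleus cell shares, with cell loss under 80%, at 10 µM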;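 also: anti alpha tubulin signal scored within the nucleus-defined area of each cell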
Ins promoter up – MIN6 insulin promoter up-regulation | MIN6 insulin promoter-GFP reporter, high-content imaging; hits give high values | z-score at 5 µM | hit rate 0.3% among 190,000;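 active = z-score above 3 at 5 µM with at least 500 cells counted in the well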
bCat nuc transl – modulators of beta-catenin nuclear translocation | HeLa beta-catenin nuclear translocation, immunofluorescence imaging | nuclear translocation activity, % at 5 µM | hit rate 0.3% among 190,000;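 active = nuclear translocation activity above 50% at 5 µM, with a well cell count of 50 or more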;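 also: per-cell ratio of nuclear to cytoplasmic median beta-catenin stain intensity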
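Test system: human HeLa cell line; Doses: 5 µM primary, 0.02–20 µM confirmation; Incubation: 24 h compound exposure, 37°C; Detection: beta-catenin immunofluorescence imaging with DAPI; Read-out: beta-catenin nuclear/cytoplasmic ratio, % activation.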
Wee1 stabilizer – blocks degradation of human Wee1 kinase | P30291 | HeLa Luc-Wee1K328M stability, luciferase luminescence; 100% = proteasome inhibitor MG132 effect | reporter increase, % at 5 µM | hit rate 1.2% among 220,000;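 active = activation above the mean of all tested compounds plus 3 SD, set per screening run, cut at about 8.8% in these data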;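 also: cells exposed to compound for 20 h before luminescence read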
Target sequence (P30291 whole entry K328M): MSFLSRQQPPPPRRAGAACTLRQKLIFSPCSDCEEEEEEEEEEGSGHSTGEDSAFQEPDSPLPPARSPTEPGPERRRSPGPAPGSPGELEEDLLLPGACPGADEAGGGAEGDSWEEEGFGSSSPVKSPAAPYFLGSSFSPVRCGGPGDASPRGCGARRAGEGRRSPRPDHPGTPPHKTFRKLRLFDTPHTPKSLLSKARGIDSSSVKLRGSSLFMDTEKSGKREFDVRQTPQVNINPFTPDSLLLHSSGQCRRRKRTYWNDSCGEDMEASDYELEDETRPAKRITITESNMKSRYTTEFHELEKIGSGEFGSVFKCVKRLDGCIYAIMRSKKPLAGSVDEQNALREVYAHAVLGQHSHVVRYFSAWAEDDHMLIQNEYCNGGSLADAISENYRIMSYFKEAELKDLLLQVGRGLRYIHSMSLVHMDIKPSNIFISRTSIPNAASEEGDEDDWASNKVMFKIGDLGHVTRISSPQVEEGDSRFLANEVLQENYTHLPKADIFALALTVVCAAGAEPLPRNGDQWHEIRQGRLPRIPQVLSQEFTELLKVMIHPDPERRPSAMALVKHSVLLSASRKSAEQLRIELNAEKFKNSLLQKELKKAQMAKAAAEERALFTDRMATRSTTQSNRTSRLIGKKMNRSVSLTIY
Autophagy mod – modulators of autophagy; MEF GFP-LC3 puncta imaging; test concentration mostly 10 µM; hit rate 0.98% among 190,000; calls only at 10 µM (by protocol);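 active = percentage of spot-positive cells more than 3 SD above its plate mean, without a fluorescence outlier flag or 80% toxicity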
A number is an active result; 0 = inactive; - = no result shown; + = active, no number.

SMILES	MT stabilizer	Ins promoter up	bCat nuc transl	Wee1 stabilizer	Autophagy mod
CC1=Nc2ccccc2/C1=C/c1sc(=N)n(-c2nccs2)c1O	0	0	0	0	+
Clc1ccc(OCc2cn3cccnc3n2)c2ncccc12	0	0	0	11	0
COCCCNc1nc2c(-c3cccc(C)c3)nnn2c2ccccc12	0	0	0	49.1	0
Cc1cc(C(=O)CN2C(=O)NC3(CCCCC3)C2=O)c(C)n1Cc1ccc2c(c1)OCO2	0	0	0	9.2	0
CC1=C(C(=O)OCc2ccc3c(c2)OCO3)C(c2ccc(F)cc2)NC(=O)N1 (stereo not given)	14.8	0	0	0	0
O=C(N/N=C/c1ccc2c(c1)OCO2)c1cc(-c2ccncc2)nc2ccccc12	21.3	0	0	0	0
CCC(=O)Nc1ccc(C(=O)OCC(=O)c2ccc(C)c([N+](=O)[O-])c2)cc1	0	3.4	0	0	0
CCCn1nc(-c2ccccc2)c2nc3ccccc3nc21	0	0	0	0	+
COC(=O)C1NN=C(C(=O)c2ccc(Cl)cc2)C1c1ccc(OC)cc1 (stereo not given)	0	0	0	0	0
Cc1cc(C)c2c(N)c3cccc(C)c3nc2n1	13	0	0	0	0
Cc1ccc(C)n1CCN1CCN(CC(=O)Nc2cc(C(F)(F)F)ccc2Cl)CC1	0	0	0	0	+
Cc1c(O)ccc(C(=O)CN2CCN(Cc3ccc4c(c3)OCO4)CC2)c1O	0	0	0	11	0
CCN(CC)CCNC(=O)c1ccc(NC(=O)c2cn(-c3ccccc3)nc2-c2cccs2)cc1	0	0	0	0	+
Cc1ccc2oc(=O)c3cc(C(=O)NCCCN4CCc5ccccc5C4)sc3c2c1	0	0	0	0	0
COC(=O)c1[nH]c2c(c1C)C(=O)CC(c1ccccc1)C2 (stereo not given)	0	0	56	0	+
O=C1/C(=C/c2cccs2)SC(=S)N1c1cccc(O)c1	-	0	0	0	-
COc1cc(-c2cc(C(=O)Nc3c(Cl)cc(Cl)cc3Cl)c3ccccc3n2)cc(OC)c1OC	0	0	-	0	0
COc1cccc(CN2CCN(S(=O)(=O)c3ccc(Br)cc3)CC2)c1	0	0	0	0	0
Brc1csc(/C=N/Nc2nc3ccccc3s2)c1	0	0	0	8.9	0
COC(=O)CCC(=O)Nc1ccc(Br)cc1	0	0	0	0	0
COc1ccc(C(=O)Nc2ccc(Cl)c(S(=O)(=O)Nc3ccccc3OC)c2)cc1	0	0	0	0	0
CC(C)OC(=O)c1ccc(NC(=O)c2ccccc2)cc1	0	-	0	0	+
COc1ccc2nc3ccccc3nc2c1NC(=O)c1ccc(Cl)cc1Cl	0	0	0	0	+
O=C(c1ccco1)N1CCN(C(=O)c2nn3cccnc3c2Cl)CC1	0	-	-	0	0
CCNc1nc(OC)nc(SCC(=O)Nc2ccccc2)n1	13.4	0	0	0	0
SMILES	MT stabilizer	Ins promoter up	bCat nuc transl	Wee1 stabilizer	Autophagy mod
O=c1cc(-c2ccccc2Cl)oc2cc(O)cc(O)c12	0	0	-	0	0
CCOC(=O)c1c(NC(=O)c2ccc(N3C(=O)[C@@H]4[C@H](C3=O)[C@H]3C=C[C@@H]4C3)cc2)sc2c1CCCC2	0	0	0	0	0
CCCCNC(=S)N/N=C/C1=CCC2CC1C2(C)C (stereo not given)	0	0	0	8.9	0
S=c1[nH]cnc2sc(Nc3ccccc3)nc12	-	0	0	0	-
Cc1ccc(NC(=O)NNC(=O)Cn2nc(-c3ccccc3)c(-c3ccccc3)c(C#N)c2=O)cc1	27.1	0	0	0	0
COc1ccc2c(c1)C(C)=CC(C)(C)N2S(=O)(=O)c1ccc(Br)cc1	0	0	76	0	0
CCOc1cc(S(=O)(=O)N2CCN(Cc3ccccc3)CC2)ccc1Br	0	0	0	0	0
O=C(Nc1ccc(Br)cc1)c1ccc(N2C(=O)C3CC=C(Cl)CC3C2=O)cc1 (stereo not given)	0	0	0	0	0
CCOCCCNC(=S)N1C2CCC1CC(NC(=O)Nc1ccc(C(=O)OCC)cc1)C2 (stereo not given)	0	0	0	0	0
COc1ccc2c(c1OC)C(=O)OC2Nc1nc(-c2cccc([N+](=O)[O-])c2)cs1 (stereo not given)	-	0	0	0	-
CC(=O)Nc1ccc(C(=O)OCC(=O)c2cccc([N+](=O)[O-])c2)cc1	0	-	0	0	0
Cc1ccc(-c2nn(-c3ccccc3)cc2C=O)o1	0	0	0	11	0
CN(c1ccc(OCC(=O)N2CCOCC2)cc1)S(=O)(=O)c1ccc(Cl)cc1	0	0	0	0	0
CCCn1c(C)nc2c(c1=O)c1nc3ccccc3nc1n2CCc1ccccc1	0	-	-	0	0
